Data set [1] in a line: Dissociation constant, pKa2 of the compound by potentiometric titration assay. It counts as physicochemical.
Data set [2] is described as follows: AUC (0 to 24 hrs) in Wistar rat at 1 mg/kg, iv by LC-MS/MS analysis. Also noted: time < 24 hr, dose 1 mg/kg, route intravenous. The following applies: Wistar, in vivo. It counts as ADME, organism-based. In a few lines: (§1)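 Fasted male Wistar rats; compound in water for injection, given i.v. (2 mL/kg) or p.o. (10 mL/kg). Plasma exposure measured as AUC0-24hr.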

Data set [3] is described as follows: Volume of distribution at steady state in Wistar rat at 3 mg/kg, po or 1 mg/kg, iv by LC-MS/MS analysis. It counts as ADME, organism-based. The following applies: Wistar, in vivo, read-out: Vdss. In a few lines:
(§2)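 Fasted male Wistar rats were dosed orally and intravenously, with water for injection as the vehicle for both routes, at dosing volumes of 10 mL/kg p.o. and 2 mL/kg i.v.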

Data set [4] in a line: AUC (0 to 24 hrs) in Wistar rat at 3 mg/kg, po by LC-MS/MS analysis. It counts as ADME, organism-based. Also noted: dose 3 mg/kg, time < 24 hr, route oral. The following applies: in vivo. In a few lines: as §1
Data set [5] has as its system CHO-K1. Briefly: Cytotoxicity in CHOK1 cells up to 300 uM incubated for 24 hrs by MTT assay. In kind it is cell-based, Cricetulus griseus. Conditions: chinese hamster, cho-k1, 24 h. (In general: Formazan colour is commonly taken as a measure of viable cells.)
Data set [6] is described as follows: Lipophilicity, log D of the compound at pH 7.4. In kind it is physicochemical. The following applies: buffer.
The nature of data set [7]: Oral bioavailability in Wistar rat at 3 mg/kg by LC-MS/MS analysis. It counts as ADME, organism-based. The following applies: in vivo. In a few lines:
as §2

A short description of data set [8]: Ratio of drug uptake in Wistar rat brain to plasma at 3 mg/kg, po by LC-MS/MS analysis. Conditions: brain and plasma, read-out: BPR. In kind it is ADME, organism-based. In a few lines: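 Fasted male Wistar rats were dosed orally with water for injection as the vehicle. Total brain and plasma concentrations were measured at 1 h after dosing and expressed as a ratio.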

The test system of data set [9] is CHO-K1. Briefly: Induction of phospholipidosis in CHOK1 cells up to 300 uM incubated for 24 hrs by fluorescent-labeled phospholipid probe NBD-PE based fluorescence assay. It counts as cell-based, Cricetulus griseus. The following applies: chinese hamster, cho-k1, 24 h.
The nature of data set [10]: Dissociation constant, pKa1 of the compound by potentiometric titration assay. It counts as physicochemical.
A short description of data set [11]: Partition coefficient, log P of the compound. It counts as physicochemical. The following applies: octanol/water.
The nature of data set [12]: Tmax in Wistar rat at 3 mg/kg, po or 1 mg/kg, iv by LC-MS/MS analysis. Conditions: in vivo. It counts as ADME, organism-based. In a few lines:
as §2

A short description of data set [13]: Clearance in Wistar rat at 1 mg/kg, iv by LC-MS/MS analysis. In kind it is ADME, organism-based. Conditions: in vivo. In a few lines: (§3)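 Fasted male Wistar rats dosed i.v. in water for injection at 2 mL/kg. Clearance and half-life derived from the i.v. plasma profile.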
A further data set deals with Rattus norvegicus. Briefly: In vivo inverse agonist activity at histamine 3 receptor in rat assessed as inhibition of RAMH-induced dipsogenia at 1 to 10 mg/kg, po measured after 3 days. It counts as functional, organism-based. The method in brief: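 Rats were dosed orally with 1, 3 or 10 mg/kg, then given (R)-α-methylhistamine 2.5 mg/kg s.c. Water intake (mL) was measured and reported as mean ± SEM.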

Data set [14] can be described thus: Half life in Wistar rat at 1 mg/kg, iv by LC-MS/MS analysis. It counts as ADME, organism-based. The following applies: in vivo. The method in brief: as §3
The next data set addresses Histamine H3 receptor (Homo sapiens, UniProt Q9Y5N1). In words: Displacement of [3]-RAMH from recombinant human histamine H3 receptor expressed in CHO-K1 cell membranes after 60 mins by scintillation counting.

Data on 4 molecules can be found in ChEMBL document CHEMBL4368912, “Discovery and Development of N-[4-(1-Cyclobutylpiperidin-4-yloxy)phenyl]-2-(morpholin-4-yl)acetamide Dihydrochloride (SUVN-G3031): A Novel, Potent, Selective, and Orally Active Histamine H3 Receptor Inverse Agonist with Robust Wake-Promoting Activity” (J Med Chem, 2019).

Structures are written as SMILES. Calls of active or inactive are those of the source.

Sequence of Histamine H3 receptor (Q9Y5N1 whole entry): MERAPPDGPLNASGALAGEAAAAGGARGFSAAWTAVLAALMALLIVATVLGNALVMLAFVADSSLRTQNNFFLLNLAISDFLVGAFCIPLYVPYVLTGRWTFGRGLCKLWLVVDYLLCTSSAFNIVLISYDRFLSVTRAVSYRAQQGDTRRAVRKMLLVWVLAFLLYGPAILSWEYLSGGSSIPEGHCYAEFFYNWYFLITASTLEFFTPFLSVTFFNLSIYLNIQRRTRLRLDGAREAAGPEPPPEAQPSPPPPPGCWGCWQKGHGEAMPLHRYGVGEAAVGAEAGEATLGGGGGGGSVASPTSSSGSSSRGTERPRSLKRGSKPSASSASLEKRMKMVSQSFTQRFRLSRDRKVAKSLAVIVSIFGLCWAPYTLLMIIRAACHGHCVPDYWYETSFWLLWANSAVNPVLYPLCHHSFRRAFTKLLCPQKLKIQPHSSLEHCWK

Consider `CC(C)N1CCC(Oc2ccc(NC(=O)CN3CCOCC3)cc2)CC1.Cl.Cl`, for which the results for the pKa in data set [1] and in data set [10] were 5 and 8.9, respectively. Moreover, the AUC(0-t) (commonly the area under the concentration-time curve up to a stated or last time point) at 24 h in data set [2] amounted to 340 ng·h/mL; in data set [4], 850 ng·h/mL. The Vd in [3] was 6 L/kg. Moreover, the Activity entry in the data set on CHO-K1 [5] and in the data set on CHO-K1 [9] was “Non-Toxic” in each case. Also, the pH-dependent lipophilicity (logD) (usually lipophilicity at a set pH, counting ionised and neutral species) in data set [6] came to 0.5. Further, in data set [7], the bioavailability was 85%. Moreover, in [8], the Kp turned out to be 0.33. Further, in [11], the logP (as a rule, a log measure of how a compound divides between an organic and an aqueous phase) was found to be 1.8. In addition, the Tmax (commonly the time from dosing to the highest level) in [12] came to 0.42 h. Moreover, the clearance (usually a measure of how efficiently the substance is removed, as volume per time) in data set [13] is 48 mL/min/kg.

Regarding `Clc1ccc(CCCOCCCN2CCCCC2)cc1`, the inhibition result in the data set on Rattus norvegicus was “Active”.

With `O=C(Cc1ccncc1)Nc1ccc(OC2CCN(C3CCC3)CC2)cc1.O=C(O)C(O)C(O)C(=O)O`, in data set [14], the half-life (commonly the time needed for the level to fall by half in the phase considered) is 1.12 h. Besides, at Histamine H3 receptor, the inhibition constant Ki (usually the equilibrium dissociation constant of an inhibitor or competing ligand from its target) is 9.51 nM. Moreover, the area under the curve AUC(0-t) at 24 h worked out at 145 ng·h/mL in data set [2] and 545 ng·h/mL in data set [4]. Also, the Vd in data set [3] stood at 7 L/kg. Besides, the bioavailability in data set [7] stood at 125%. Also, in data set [8], the Kp is 0.16. In data set [12], the Tmax worked out at 0.25 h. Besides, the clearance in [13] amounted to 113 mL/min/kg.

For the molecule `O=C(NCCN1CCOCC1)c1ccc(OC2CCN(C3CCC3)CC2)cc1`, in data set [14], the half-life was 13.8 h. Further, the inhibitory constant (Ki) at Histamine H3 receptor was 2.8 nM. Moreover, the AUC(0-t) at 24 h in [2] came to 255 ng·h/mL; in data set [4], 347 ng·h/mL. Moreover, in data set [3], the Vd was 45 L/kg. In addition, in data set [7], the bioavailability stood at 46%. Also, the Kp in data set [8] came out at 0.07. The time of peak concentration (Tmax) in data set [12] is 1.33 h. The clearance in data set [13] worked out at 51 mL/min/kg.
